Here are results for 1 compound from ChEMBL document CHEMBL1687785, “ampG gene of Pseudomonas aeruginosa and its role in β-lactamase expression” (2010).

As usually defined, the MIC is the smallest concentration in the dilution series that meets the test's criterion for growth inhibition.

Values after ≈ are worked out from the molar mass of the structure shown.

Common to all, as to format: functional
Test [1] relates to Pseudomonas aeruginosa. Briefly: Antimicrobial activity against ampGh1 deficient Pseudomonas aeruginosa PAO1 after 16 to 20 hrs by broth microdilution method in presence of 120 uM carbonyl cyanide m-chlorophenyl-hydrazone. The procedure, abridged: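 Serial 2-fold dilutions of β-lactam in Mueller-Hinton broth with CCCP added from a 10 mM DMSO stock to 120 μM final; inoculum about 10^4 cells from cultures grown to OD600 0.5; MIC taken as lowest concentration preventing growth after 16 to 20 h at 37°C; triplicate.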
In general terms: In broth dilution the organism is exposed to a series of concentrations in liquid medium.

The test system of test [2] is Pseudomonas aeruginosa. Briefly: Antimicrobial activity against ampG, ampGh1 deficient Pseudomonas aeruginosa PAO1 after 16 to 20 hrs by broth microdilution method in presence of 120 uM carbonyl cyanide m-chlorophenyl-hydrazone. The procedure, abridged:
(§1)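 CLSI broth microdilution in Mueller-Hinton broth with serial antibiotic dilutions. CCCP was added from a 10 mM DMSO stock to 120 μM final, then the bacterial culture was added as inoculum (about 10^4 cells from OD600 0.5 starter cultures). MIC was the lowest concentration preventing growth after 16 to 20 h at 37°C, run in triplicate.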

Test [3] concerns Pseudomonas aeruginosa. Briefly: Antimicrobial activity against ampGh1 deficient Pseudomonas aeruginosa PAK after 16 to 20 hrs by broth microdilution method in presence of 120 uM carbonyl cyanide m-chlorophenyl-hydrazone. The method, boiled down: as §1
Test [4] deals with Pseudomonas aeruginosa. Briefly: Antimicrobial activity against ampD, ampDh2, ampDh3 and ampGh1 deficient Pseudomonas aeruginosa PAO1 after 16 to 20 hrs by broth microdilution method in presence of 120 uM carbonyl cyanide m-chlorophenyl-hydrazone. The procedure, abridged: as §1
In test [5] the test system is Pseudomonas aeruginosa. Briefly: Antimicrobial activity against Pseudomonas aeruginosa isolate 11 obtained from cystic fibrosis patients after 16 to 20 hrs by broth microdilution method. The method, boiled down: (§2)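 CLSI broth microdilution: 2-fold serial antibiotic dilutions in Mueller-Hinton broth, inoculated with about 10^4 cells per 100 μl from starter cultures grown to OD600 0.5. MIC is the lowest concentration preventing growth after 16-20 h at 37°C. Triplicate.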

Test [6] has as its system Pseudomonas aeruginosa. Briefly: Antimicrobial activity against Pseudomonas aeruginosa isolate 13 obtained from cystic fibrosis patients after 16 to 20 hrs by broth microdilution method. The method, boiled down:
as §2

Test [7] relates to Pseudomonas aeruginosa. Kind of test: Antimicrobial activity against Pseudomonas aeruginosa isolate 16 obtained from cystic fibrosis patients after 16 to 20 hrs by broth microdilution method in presence of 120 uM carbonyl cyanide m-chlorophenyl-hydrazone. The procedure, abridged: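 CLSI broth microdilution in Mueller-Hinton broth with CCCP added from a 10 mM DMSO stock to 120 μM final, alongside 2-fold serial antibiotic dilutions. Inoculum from starter cultures grown to OD600 0.5. MIC is the lowest concentration preventing growth after 16-20 h at 37°C. Triplicate.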

As for `CC1(C)S[C@@H]2[C@H](NC(=O)[C@H](N)c3ccccc3)C(=O)N2[C@H]1C(=O)O` [AMPICILLIN], the MIC in the test on Pseudomonas aeruginosa [1] was 256 µg/mL; with Pseudomonas aeruginosa [2], 32 µg/mL; with Pseudomonas aeruginosa [3] it was 256 µg/mL; with Pseudomonas aeruginosa [4], 64 µg/mL; with Pseudomonas aeruginosa [5], 512 µg/mL (≈ 1470 µM); in the test with Pseudomonas aeruginosa [6], above 1020 µg/mL. Further, the MIC with Pseudomonas aeruginosa [7] worked out at 8 µg/mL.
